Experimental findings from ChEMBL document CHEMBL4049415, “Kinetin Riboside and Its ProTides Activate the Parkinson's Disease Associated PTEN-Induced Putative Kinase 1 (PINK1) Independent of Mitochondrial Depolarization” (J Med Chem, 2017) are described below.

Molecules are shown by their SMILES. Active and inactive are the calls of the source. The calls are words filed in the database; no cut-off is given here.

Series [1] addresses Serine/threonine-protein kinase PINK1, mitochondrial (Homo sapiens) (UniProt Q9BXM7). The series is described as follows: Activation of FLAG tagged PINK1 (unknown origin) expressed in Flp-In TRex HEK293 cells co-expressing wild-type Parkin assessed as Parkin Ser65 phosphorylation at 50 uM after 24 hrs in absence of CCCP by immunoblotting analysis. Type of series: cell-based. (In general: A western blot detects proteins with antibodies after separation by electrophoresis.)

The target in series [2] is T1, cathepsin A (lysosomal protective protein) (Homo sapiens, UniProt P10619).
T1 sequence (P10619 whole entry): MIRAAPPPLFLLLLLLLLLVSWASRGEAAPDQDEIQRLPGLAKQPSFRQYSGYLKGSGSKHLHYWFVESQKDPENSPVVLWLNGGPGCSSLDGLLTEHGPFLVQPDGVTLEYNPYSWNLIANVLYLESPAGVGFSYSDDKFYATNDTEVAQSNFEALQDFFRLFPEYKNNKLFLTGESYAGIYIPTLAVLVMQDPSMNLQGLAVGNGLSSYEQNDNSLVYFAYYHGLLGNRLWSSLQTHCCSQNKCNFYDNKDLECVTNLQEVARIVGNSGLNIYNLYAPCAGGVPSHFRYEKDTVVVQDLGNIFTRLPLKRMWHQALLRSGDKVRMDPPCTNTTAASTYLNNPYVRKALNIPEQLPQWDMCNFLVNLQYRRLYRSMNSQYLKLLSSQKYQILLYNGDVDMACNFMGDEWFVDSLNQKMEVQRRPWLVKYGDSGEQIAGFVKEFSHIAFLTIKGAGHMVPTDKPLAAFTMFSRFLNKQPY
The series is described as follows: (§1) Stability in pH 7.4 trizma buffer assessed as cathepsin A (unknown origin)-mediated compound hydrolysis by measuring parent compound remaining at 5.0 mg measured after 12 hrs by 31P-NMR spectroscopic analysis. Type of series: ADME. The settings on record: cathepsin A in trizma buffer, pH 7.4, read-out: Stability.

Series [3] concerns the target T2, Lysosomal protective protein (Homo sapiens, UniProt P10619).
T2 sequence (P10619 whole entry): T1 sequence (P10619 whole entry)
Description: Prodrug activation in pH 7.4 trizma buffer assessed as cathepsin A (unknown origin)-mediated kinetin riboside monophosphate metabolite formation at 5.0 mg measured after 48 hrs by 31P-NMR spectroscopic analysis. The class given is ADME. The settings on record: pH 7.4, 48 h.

The test system of series [4] is Serum. Description: Metabolic stability of compound in human serum at 5.0 mg measured at even intervals over 11 hrs by 31P-NMR spectroscopic analysis. Type of series: ADME, cell-free. An outline of the steps:
(§2)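 Serum stability: 5.0 mg in DMSO-d6 and D2O, thawed human or mouse serum added in the NMR tube. 31P NMR at 37 °C, spectra immediately, at 30 min, then at even intervals over 11 h. Controls were compound without serum, and serum without compound.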

Series [5] has as its target T2, Lysosomal protective protein. The series is described as follows: Drug metabolism in pH 7.4 trizma buffer assessed as cathepsin A (unknown origin)-mediated (S)-2-((((2R,3S,4R,5R)-5-(6-(furan-2-ylmethylamino)-9H-purin-9-yl)-3,4-dihydroxytetrahydrofuran-2-yl)methoxy)oxidophosphorylamino)propanoate formation at 5.0 mg measured after 2 to 12 hrs by 31P-NMR spectroscopic analysis. Type of series: ADME.

Series [6] in a line: Chemical stability of compound in pH 1 buffer at 5.0 mg measured at every 20 mins over 12 hrs by 31P-NMR spectroscopic analysis. The class given is physicochemical. The settings on record: pH 1, 12 h. Put shortly: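 Acid stability: 5 mg in methanol-d4 mixed with pH 1 buffer (equal parts 0.2 M HCl and 0.2 M KCl). 31P NMR at 37 °C, spectra every 20 min over 12 h; persistence of parent phosphorus peaks followed.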

The target in series [7] is T2, Lysosomal protective protein. Description: Stability in pH 7.4 trizma buffer assessed as cathepsin A (unknown origin)-mediated compound hydrolysis at 5.0 mg measured after 15 mins by 31P-NMR spectroscopic analysis. Type of series: ADME. The settings on record: pH 7.4, 0.25 h.
In series [8] the test system is Serum. Description: Metabolic stability of the compound in mouse serum at 5.0 mg measured at even intervals over 11 hrs by 31P-NMR spectroscopic analysis. The class given is ADME, cell-free. Put shortly:
as §2

Series [9] concerns the target T2, Lysosomal protective protein. Described as §1. Type of series: ADME. To be noted: in vivo, pH 7.4, 12 h.
Series [10] concerns the target Serine/threonine-protein kinase PINK1, mitochondrial (Homo sapiens) (UniProt Q9BXM7). The series is described as follows: Activation of FLAG tagged PINK1 (unknown origin) expressed in Flp-In TRex HEK293 cells co-expressed with wild-type Parkin assessed as Parkin Ser65 phosphorylation at 10 uM by immunoblotting analysis. The class given is cell-based. The settings on record: TDE = time-dependent effect.

For series [11] the target is unchanged. Description: Activation of FLAG tagged PINK1 (unknown origin) expressed in Flp-In TRex HEK293 cells co-expressing wild-type Parkin assessed as Parkin Ser65 phosphorylation at 50 uM in absence of CCCP by immunoblotting analysis. Type of series: cell-based. To be noted: TDE = time-dependent effect.
Series [12] has the same target. Description: Activation of FLAG tagged PINK1 (unknown origin) expressed in Flp-In TRex HEK293 cells co-expressed with Parkin S65A mutant assessed as Parkin phosphorylation at 50 uM in absence of CCCP by immunoblotting analysis. The class given is cell-based.
For series [13], the target named is T2, Lysosomal protective protein. The series is described as follows: Drug level in pH 7.4 trizma buffer treated with phenyl(Isopropoxy-L-alaninyl) kinetin riboside phosphoramidate assessed as cathepsin A (unknown origin)-mediated metabolite formation at 5.0 mg measured after 2 to 12 hrs by 31P-NMR spectroscopic analysis. The class given is ADME.

Chain of Serine/threonine-protein kinase PINK1, mitochondrial (Homo sapiens) (Q9BXM7 whole entry): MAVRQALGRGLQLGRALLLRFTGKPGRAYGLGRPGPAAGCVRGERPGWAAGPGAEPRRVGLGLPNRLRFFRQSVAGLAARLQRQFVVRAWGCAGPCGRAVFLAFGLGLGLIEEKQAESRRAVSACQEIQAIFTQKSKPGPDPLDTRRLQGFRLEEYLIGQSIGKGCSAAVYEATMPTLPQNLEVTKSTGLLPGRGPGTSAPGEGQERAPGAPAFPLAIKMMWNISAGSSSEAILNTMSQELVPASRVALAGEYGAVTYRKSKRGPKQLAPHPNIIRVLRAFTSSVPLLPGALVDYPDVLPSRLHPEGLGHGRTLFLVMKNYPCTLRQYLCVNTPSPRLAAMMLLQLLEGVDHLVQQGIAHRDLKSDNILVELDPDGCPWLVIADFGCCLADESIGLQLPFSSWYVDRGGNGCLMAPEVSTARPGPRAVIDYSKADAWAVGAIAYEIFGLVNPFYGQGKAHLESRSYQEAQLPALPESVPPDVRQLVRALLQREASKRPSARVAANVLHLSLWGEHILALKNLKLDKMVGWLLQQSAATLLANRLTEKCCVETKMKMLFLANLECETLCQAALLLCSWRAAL

`c1coc(CNc2ncnc3[nH]cnc23)c1`: in series [1], the result was inactive.
Same read-out and setting: in the case of `COC(=O)[C@H](C)NP(=O)(OC[C@H]1O[C@@H](n2cnc3c(NCc4ccco4)ncnc32)[C@H](O)[C@@H]1O)Oc1ccccc1` (stereo partly drawn) it was “Active”.
Turning to `C[C@H](NP(=O)(OC[C@H]1O[C@@H](n2cnc3c(NCc4ccco4)ncnc32)[C@H](O)[C@@H]1O)Oc1ccccc1)C(=O)OC(C)(C)C` (stereo partly drawn), in series [1], the outcome was inactive. In addition, in series [2], the remaining at 12 h was 50%.
Regarding `CC(C)OC(=O)[C@H](C)NP(=O)(OC[C@H]1O[C@@H](n2cnc3c(NCc4ccco4)ncnc32)[C@H](O)[C@@H]1O)Oc1ccccc1` (stereo partly drawn), the Drug metabolism result in series [3] and in [5] was “Metabolite_Detected” in each case. Moreover, the Stability entry is given as “Stable” in the series on Serum [4]; “Stable” in series [6]; “Stable” in series [7]; “Stable” with Serum [8]; “Unstable” in [9]. The outcome in [1] was Active.
Regarding `N#CC(C#N)=NNc1cccc(Cl)c1`, the Activity result in series [10] is “Tde”.
For `C[C@H](NP(=O)(OC[C@H]1O[C@@H](n2cnc3c(NCc4ccco4)ncnc32)[C@H](O)[C@@H]1O)Oc1ccccc1)C(=O)OCc1ccccc1` (stereo partly drawn), the outcome in [1] was Active. Further, the Activity entry in series [11] was “Tde”. Further, the result in series [12] was inactive.
On to `C[C@H](NP(=O)(O)OC[C@H]1O[C@@H](n2cnc3c(NCc4ccco4)ncnc32)[C@H](O)[C@@H]1O)C(=O)O`, for which, in series [13], the Drug metabolism entry is listed as “Metabolite_Detected”.
Turning to `OC[C@H]1O[C@@H](n2cnc3c(NCc4ccco4)ncnc32)[C@H](O)[C@@H]1O`, the result in series [1] was Active.
